Calls of active or inactive are those of the source.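 Rule for the calls, unless noted: active = compounds giving at least 50% inhibition in the cell-based MKP-3 phosphatase rescue imaging test; inactive = the rest.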

The term inhibition denotes the relative decrease from the control value, in per cent.

Assay [1] is described as follows: inhibitors of TNFa-induced NFkB p65 translocation, primary screen, imaging, HUVEC, MLSMR starter and 10KST1 sets (AID 438;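 active = inhibition above 20% together with a positive visual image hit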;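 note: compound added about 3h40 before a 20 min TNFalpha stimulation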;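 for inhibition: signal is the nuclear over cytoplasmic p65 intensity ratio per well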). As to conditions: HUVEC TNFa-induced p65 nuclear translocation; cell count: measured here: nuclei count (cytotoxicity indicator), at 2.08 µM; inhibition: at 2 µM, stronger effect = higher value, 0% TNFa-plus-vehicle, 100% no-TNFa wells.
Assay [2] can be described thus: inhibitors of E-selectin induction by TNFa, primary screen, imaging, HUVEC, immunofluorescence, MLSMR starter and 10KST1 sets (AID 487;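 active = visually confirmed hit in the image check and inhibition above 20%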;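 for inhibition: signal is fraction of cell area covered by stained E-selectin grains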;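 for nuclei count: 100% = median nuclei count of all wells on the same plate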). As to conditions: HUVEC TNFalpha-induced E-selectin immunofluorescence imaging, at 2 µM; inhibition: stronger effect = higher value; nuclei count: measured here: cell number, toxicity.
Assay [3] can be described thus: DUSP6 inhibitors restoring Erk phosphorylation by chemical complementation, primary imaging in DUSP6-transfected HeLa (AID 609).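 For inhibition: phospho-Erk level distribution per well compared with pooled transfected vehicle control wells.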 The settings on record: HeLa MKP-3 transfected, phospho-Erk imaging KS statistic, at 10 µM, cells stimulated with TPA for 15 min.
The target in assay [4] is Dual specificity protein phosphatase 6 (Homo sapiens) (UniProt Q16828). The description is as above. The settings on record: HeLa MKP-3 transfected, phospho-Erk imaging KS statistic; at 10 µM; stronger effect = higher value; cells stimulated with TPA for 15 min.
Sequence of Dual specificity protein phosphatase 6 (Homo sapiens) (Q16828 whole entry, looked up): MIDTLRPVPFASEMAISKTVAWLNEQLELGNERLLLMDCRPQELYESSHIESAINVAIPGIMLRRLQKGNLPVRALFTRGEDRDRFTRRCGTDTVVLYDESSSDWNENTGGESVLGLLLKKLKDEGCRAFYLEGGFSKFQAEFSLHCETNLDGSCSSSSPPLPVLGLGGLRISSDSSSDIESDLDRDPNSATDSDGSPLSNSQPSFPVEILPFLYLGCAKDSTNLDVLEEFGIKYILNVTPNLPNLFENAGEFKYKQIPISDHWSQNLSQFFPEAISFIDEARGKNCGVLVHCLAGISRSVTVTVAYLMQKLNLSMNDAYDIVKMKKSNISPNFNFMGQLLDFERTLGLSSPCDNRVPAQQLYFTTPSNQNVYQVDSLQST
Assay [5] concerns the target Voltage-gated potassium channel subunit beta-2 (Rattus norvegicus) (UniProt P62483). As to the kind of experiment: KvBeta enzyme negative modulators, primary screen, biochemical, NADPH fluorescence (AID 622;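 active = fluorescence slope higher than the sample average by over 3 SD, cut at about -0.22 in these data, passing the limit was not always enough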;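 note: slope of raw intensity against log time taken from 70 to 1610 s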). The settings on record: recombinant KvBeta, 4-cyanobenzaldehyde reduction, at 10 µM, stronger effect = higher value.
Assay [6] shares this target. In words: KvBeta positive modulators, primary screen, biochemical, NADPH fluorescence (AID 623;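 active = NADPH fluorescence slope more negative than the mean of all samples by about 3 SD, 99.7% confidence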;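 note: fluorescence intensity change per second fitted from 20 to 320 s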). The settings on record: Recombinant KvBeta, NADPH fluorescence decrease slope, 10 min; at 10 µM; stronger effect = lower value.
The target of assay [7] is Alpha-2C adrenergic receptor (Homo sapiens) (UniProt P18825). In words: modulators of alpha2C/GIRK thallium flux, primary screen, cell-based, HEK293 alpha2C/GIRK1/2 (AID 624;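 active = fluorescence slope after compound addition differing from the mean of all screened samples at 99.7% confidence, in either direction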;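 note: slope of fluorescence ratio to pre-addition baseline per second over 15 to 24 s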). The settings on record: thallium flux BTC fluorescence, at 10 µM, actives lie on both sides.
Sequence of Alpha-2C adrenergic receptor (Homo sapiens) (P18825 whole entry, looked up): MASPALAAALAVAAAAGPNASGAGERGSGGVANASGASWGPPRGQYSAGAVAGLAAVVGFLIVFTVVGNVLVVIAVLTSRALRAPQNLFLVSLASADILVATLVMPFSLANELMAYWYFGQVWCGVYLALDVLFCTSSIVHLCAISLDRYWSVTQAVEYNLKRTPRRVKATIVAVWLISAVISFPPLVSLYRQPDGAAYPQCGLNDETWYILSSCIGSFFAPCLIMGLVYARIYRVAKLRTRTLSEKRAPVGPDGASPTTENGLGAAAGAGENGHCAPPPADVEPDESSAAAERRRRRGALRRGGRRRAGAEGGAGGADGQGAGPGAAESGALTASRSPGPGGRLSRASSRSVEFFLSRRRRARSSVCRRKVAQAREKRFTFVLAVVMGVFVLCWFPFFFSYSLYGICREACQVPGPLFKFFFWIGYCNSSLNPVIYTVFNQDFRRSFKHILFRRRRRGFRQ
Assay [8] in a line: inhibitors of larval lipid processing in zebrafish, primary screen, whole organism, PED6 fluorescence, gall bladder and intestine (AID 686;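 active = a full or partial loss of lipid-probe fluorescence in the fish gall bladder, intestine or both, judged by eye; inactive = no fluorescence loss, or compound toxic to the fish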;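 note: larvae 5 to 7 days old with five fish per well; signal comes from phospholipase A2 cleavage of quenched PED6 carried via bile; overnight exposure to compound and PED6 before scoring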). The settings on record: Zebrafish larvae PED6 lipid processing, fluorescence scoring; screened at 20 µM (by protocol). A digest of the protocol:
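system = live zebrafish larvae aged 5-7 days, whole organism | probe or stimulus = ingested quenched lipid PED6 at 100 nM | doses = 20 µM single dose | timing = overnight exposure | detection = fluorescence microscopy with visual scoring of gall bladder and intestine | read-out = visual per-well fluorescence inhibition score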

A short description of assay [9]: inhibitors of Chlamydomonas gravitaxis, primary screen, whole organism, Chlamydomonas reinhardtii, WT vs cilia-less mutant, absorbance, 96-well (AID 463189;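 active = inhibition at or above 50% relative to wild type and mutant plate controls; inactive = inhibition below 50%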;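 note: 0% = wild type cc124 cells in DMSO and 100% = ciliumless bld1 mutant cells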). The settings on record: OD600 absorbance, 2 days, at 10 µM, stronger effect = higher value.
[10] abbreviates: measured here: cell density z-score.
The mark [11] stands for this setting: measured here: nuclear c-Myc green intensity z-score.
[12] abbreviates: measured here: nuclear pErk red intensity z-score, stronger effect = higher value.

Sequence of Voltage-gated potassium channel subunit beta-2 (Rattus norvegicus) (P62483 whole entry, looked up): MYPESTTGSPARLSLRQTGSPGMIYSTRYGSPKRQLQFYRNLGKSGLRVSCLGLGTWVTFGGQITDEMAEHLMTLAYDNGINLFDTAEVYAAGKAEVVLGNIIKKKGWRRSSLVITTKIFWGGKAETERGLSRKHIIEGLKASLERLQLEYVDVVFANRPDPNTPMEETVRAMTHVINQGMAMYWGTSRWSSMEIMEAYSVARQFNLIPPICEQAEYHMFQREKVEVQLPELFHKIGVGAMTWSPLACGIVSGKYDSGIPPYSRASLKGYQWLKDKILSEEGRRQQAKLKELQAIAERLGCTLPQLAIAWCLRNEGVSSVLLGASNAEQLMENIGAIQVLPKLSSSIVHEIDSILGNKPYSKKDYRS

Consider `CCCC(=O)Nc1sc2c(c1C#N)CCCC2`, for which, in [1], the cell count is 385. Moreover, the inhibition in assay [1] was 7.8% (inactive); in assay [2], -83.9% (inactive); in assay [4], 3.56% (inactive); in [9], -10.7% (inactive). For the same compound, in [2], the nuclei count came to 110%. Further, the z-score is -0.165 in assay [3] (setting [10]), 0.756 in assay [3] (setting [11]) and -2.32 in [3] (setting [12]). In assay [5], the fluorescence slope is -0.445 (inactive). The NADPH fluorescence slope in assay [6] is -0.000372 (inactive). In assay [7], the slope was 0.00647 (inactive). Moreover, the compound was classed as inactive in assay [8].

Consider `N#Cc1nc(-c2ccc(Cl)cc2)oc1N1CCCCC1`, for which the cell count in assay [1] came out at 424. The inhibition in assay [1] is -5.8% (inactive); in [2], -41.2% (inactive); in assay [4] it was 9.61% (inactive); in assay [9], 20% (inactive). The nuclei count in assay [2] came out at 138%. For the same compound, the z-score was -0.0904 in [3] (setting [10]), -0.228 in assay [3] (setting [11]) and 0.966 in assay [3] (setting [12]). For the same compound, in assay [5], the fluorescence slope was -0.394 (inactive). For the same compound, in [6], the NADPH fluorescence slope was -1.7e-05 (inactive). For the same compound, the slope in [7] is 0.00666 (inactive). Also, the call in assay [8] was inactive.

With `c1csc(Cc2nn3c(-c4ccncc4)nnc3s2)c1`, the cell count in assay [1] came out at 669. In addition, the inhibition in assay [1] is -1.9% (inactive); in [2], -17.9% (inactive); in assay [4], -6.06% (inactive); in assay [9], 8.13% (inactive). Besides, in assay [2], the nuclei count is 159%. The values for the z-score in assay [3] (setting [10]), in assay [3] (setting [11]) and in [3] (setting [12]) were 0.0409, 0.511 and -0.101, respectively. For the same compound, in [5], the fluorescence slope was -0.412 (inactive). Also, the NADPH fluorescence slope in assay [6] is -0.000115 (inactive). The slope in assay [7] was 0.00514 (inactive). The compound was classed as inactive in assay [8].

Turning to `CCOC(=O)C(CC(=O)O)N1CCCCC1` (stereo unspecified), the cell count in [1] worked out at 485. In addition, the inhibition was -6.2% (inactive) in assay [1], -40.2% (inactive) in assay [2], 3.5% (inactive) in [4] and -13.4% (inactive) in assay [9]. In [2], the nuclei count is 89.2%. Further, the z-score in [3] (setting [10]) is -1.03; in assay [3] (setting [11]), 1.55; in [3] (setting [12]), -0.781. The fluorescence slope in assay [5] was -0.367 (inactive). The NADPH fluorescence slope in assay [6] was 4.4e-05 (inactive). Also, the slope in assay [7] is 0.00418 (inactive). Moreover, the compound was classed as inactive in assay [8].

As to `N#CC1=C(SCC(=O)c2ccc(Cl)cc2)NC2=C(C(=O)CCC2)C1c1ccco1` (stereo unspecified), the cell count in assay [1] turned out to be 362. The inhibition in [1] was -6.1% (inactive); in assay [2], -118% (inactive); in [4], 9.42% (inactive); in assay [9] it was 13.1% (inactive). Also, the nuclei count in assay [2] was determined as 147%. In addition, the z-score in assay [3] (setting [10]) was 1.13; in [3] (setting [11]) it was -0.168; in [3] (setting [12]), -0.867. Further, in assay [5], the fluorescence slope was -0.422 (inactive). In assay [6], the NADPH fluorescence slope is -0.000127 (inactive). Besides, in assay [7], the slope is 0.00564 (inactive). For the same compound, the outcome in assay [8] was “active; weak signal in gallbladder and intestine”.

For `CSC1=C(C#N)C(c2ccc(C)s2)CC(=O)N1` (stereo unspecified), the cell count in assay [1] came out at 411. For the same compound, the inhibition is -0.1% (inactive) in [1], 13.9% (inactive) in assay [2], 13.2% (inactive) in [4] and 24% (inactive) in [9]. The same compound gave a nuclei count in [2] of 63.5%. The z-score is 0.0106 in assay [3] (setting [10]), 2.55 in assay [3] (setting [11]) and -0.606 in [3] (setting [12]). Further, in assay [5], the fluorescence slope was -0.511 (inactive). In addition, the NADPH fluorescence slope in assay [6] is -5e-05 (inactive). For the same compound, in assay [7], the slope is 0.00472 (inactive). In addition, in assay [8], the compound was classed as inactive.

With `CCOc1nc(Oc2cccc(C(=O)O)c2)nc(Oc2cccc(C(=O)O)c2)n1`, the cell count in assay [1] was 627. The inhibition in assay [1] is -14.8% (inactive); in assay [2], -46.5% (inactive); in [4], -1.12% (inactive); in assay [9], 6.3% (inactive). This compound also came in with a nuclei count in assay [2] of 182%. In addition, the figures for the z-score in assay [3] (setting [10]), in assay [3] (setting [11]) and in assay [3] (setting [12]) were 0.0666, 0.636 and -0.0605, respectively. Besides, the fluorescence slope in [5] is -0.538 (inactive). For the same compound, the NADPH fluorescence slope in [6] is -3.4e-05 (inactive). In addition, the slope in [7] was 0.00497 (inactive). The call in [8] was inactive.

These data come from PubChem BioAssay.
